From article PMC6119551 (Neuropharmacology, 2018)

Experiments:
mice [1] = conditions: ref Gatch et al., 2017; cited from earlier work
male rats [2] = experiment: Body temperature via implanted transponder; type: in vivo, rat; conditions: sc, all doses tested, 15-120 min post-injection
human 5-HT2C receptors = target: T1, human 5-HT2C receptors (Homo sapiens, UniProt P28335); experiment: Calcium mobilization, HEK293 cells expressing human 5-HT2C; type: cell-based; conditions: for Emax: HEK293, read-out: 5-HT2C Mobilization of Calcium % Emax
T1 sequence (P28335 33-458): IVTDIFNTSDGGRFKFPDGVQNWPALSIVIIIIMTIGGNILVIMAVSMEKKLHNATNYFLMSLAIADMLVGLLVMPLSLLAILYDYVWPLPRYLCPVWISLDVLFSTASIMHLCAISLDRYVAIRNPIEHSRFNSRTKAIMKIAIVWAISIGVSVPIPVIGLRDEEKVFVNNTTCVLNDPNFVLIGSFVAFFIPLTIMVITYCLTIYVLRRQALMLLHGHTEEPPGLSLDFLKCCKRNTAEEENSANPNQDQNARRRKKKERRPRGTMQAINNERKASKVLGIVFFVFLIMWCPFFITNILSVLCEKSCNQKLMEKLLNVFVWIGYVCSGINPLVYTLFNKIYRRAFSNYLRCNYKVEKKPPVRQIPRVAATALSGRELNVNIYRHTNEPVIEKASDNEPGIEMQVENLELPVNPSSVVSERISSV

human 5-HT2A receptors [3] = target: T2, human 5-HT2A receptors (Homo sapiens, UniProt P28223); experiment: Calcium mobilization, HEK293 cells expressing human 5-HT2A; type: cell-based; conditions: for Emax: HEK293, read-out: 5-HT2A Mobilization of Calcium %Emax; for Fold more potent than NBOMe counterpart in 5-HT2A-mediated calcium mobilization: 2C-C vs 25C-NBOMe, 2C-I vs 25I-NBOMe
T2 sequence (P28223 whole entry): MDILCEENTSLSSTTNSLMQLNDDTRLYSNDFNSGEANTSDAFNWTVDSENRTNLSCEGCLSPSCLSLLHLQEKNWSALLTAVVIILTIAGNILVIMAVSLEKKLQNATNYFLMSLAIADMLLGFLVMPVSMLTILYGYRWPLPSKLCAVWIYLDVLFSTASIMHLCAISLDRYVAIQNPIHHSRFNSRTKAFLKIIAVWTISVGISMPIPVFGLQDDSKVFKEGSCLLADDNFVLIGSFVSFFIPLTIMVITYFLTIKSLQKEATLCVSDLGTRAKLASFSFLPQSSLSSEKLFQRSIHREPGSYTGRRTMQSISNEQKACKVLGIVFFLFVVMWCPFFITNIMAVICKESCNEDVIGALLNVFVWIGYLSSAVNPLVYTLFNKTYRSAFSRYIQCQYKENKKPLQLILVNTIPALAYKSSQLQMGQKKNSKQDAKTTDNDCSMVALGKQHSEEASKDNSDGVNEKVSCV

human 5-HT2A receptors [4] = target: T2, human 5-HT2A receptors; conditions: 25C-NBOMe vs 2C-C, 25I-NBOMe vs 2C-I; ref Rickli et al., 2015; cited from earlier work
mice [5] = conditions: sc, ref Halberstadt and Geyer, 2014; cited from earlier work
[6] = target: 5-HT2A receptors in rat brain tissue (Rattus norvegicus, UniProt P14842); experiment: [3H]M100907 radioligand binding in rat brain tissue
Sequence of 5-HT2A receptors in rat brain tissue (P14842 whole entry): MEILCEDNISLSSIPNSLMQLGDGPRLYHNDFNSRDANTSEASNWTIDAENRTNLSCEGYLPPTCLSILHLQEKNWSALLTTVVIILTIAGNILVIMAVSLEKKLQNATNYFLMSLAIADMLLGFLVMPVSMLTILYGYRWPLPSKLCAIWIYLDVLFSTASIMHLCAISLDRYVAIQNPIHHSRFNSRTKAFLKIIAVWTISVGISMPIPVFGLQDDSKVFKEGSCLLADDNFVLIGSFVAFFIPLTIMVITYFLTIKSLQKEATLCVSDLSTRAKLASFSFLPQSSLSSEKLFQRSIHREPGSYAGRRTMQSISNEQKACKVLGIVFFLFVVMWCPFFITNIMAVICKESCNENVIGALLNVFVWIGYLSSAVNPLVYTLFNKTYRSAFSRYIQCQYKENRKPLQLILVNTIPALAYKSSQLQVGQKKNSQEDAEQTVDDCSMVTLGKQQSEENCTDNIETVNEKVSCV

male rats [7] = experiment: Back muscle contractions; type: in vivo, rat; conditions: sc; for Doses significantly increasing summed BMC vs vehicle: rats, Bonferroni p<0.05; for Rat BMC ED50: summed BMC over 2 h, rising phase of dose-effect function
Outline: (§1)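 Male Sprague-Dawley rats (250–300 g) with ≥2 weeks of acclimation, one sc injection per weekly session of saline or one of 4 doses (1.0 mL/kg), N=9/group. Dose ranges were 0.03–1.0, 0.01–0.3 or 0.1–3.0 mg/kg depending on compound. WDS and BMC were counted by a non-blind rater in eight 90-s periods every 15 min and summed. ED50 came from nonlinear regression of score versus log dose on the rising phase.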

male rats [8] = experiment: Wet dog shakes; type: in vivo, rat; conditions: sc; for Doses significantly increasing summed WDS vs vehicle: Bonferroni p<0.05
Outline: as §1

5-HT2A receptor [9] = conditions: ref Eshleman et al. (2014); cited from earlier work
[10] = ref Eshleman et al. (2014); cited from earlier work
5-HT2A receptor [11] = conditions: ref Eshleman et al. (2014); cited from earlier work; remark: listed apart in the source
rats = conditions: cited from earlier work
male rats [12] = experiment: M100907 antagonism of agonist-induced WDS and BMC; type: in vivo, rat
Outline: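 Male Sprague-Dawley rats got sc M100907 (0.1 mg/kg in 1:9 DMSO:saline) or its vehicle 30 min before sc agonist or saline, with agonists at fixed doses of 0.03–1.0 mg/kg. Summed WDS and BMC came from eight 90-s observations at 15-min intervals by a non-blind rater. Rats were tested weekly, N=9/group, by Bonferroni comparison with Veh/Veh.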

5-HT2A = conditions: ref Marek and Aghajanian, 1994; cited from earlier work
[13] = 0.1 mg/kg M100907 30 min before 0.03 mg/kg 25C-NBOMe
[14] = 0.1 mg/kg M100907 30 min before 0.1 mg/kg 25I-NBOMe
[15] = 0.1 mg/kg M100907 30 min before 0.3 mg/kg 2C-C
[16] = 0.1 mg/kg M100907 30 min before 1.0 mg/kg 2C-I
[17] = 0.1 mg/kg M100907 30 min before 1.0 mg/kg DOI sc

| SMILES | Effect on locomotor activity (mice [1]) | Effect on body temperature (male rats [2]) | EC50 (human 5-HT2C receptors) | Emax (human 5-HT2C receptors) | EC50 (human 5-HT2A receptors [3]) | Emax (human 5-HT2A receptors [3]) | Fold greater affinity for human 5-HT2A receptors than 2C counterpart (human 5-HT2A receptors [4]) | ED50 in the head twitch assay (mice [5]) | IC50 [6] | Doses significantly increasing summed BMC vs vehicle (male rats [7]) | Rat BMC ED50 (male rats [7]) | Doses significantly increasing summed WDS vs vehicle (male rats [8]; rats) | Functional activity in the IP assay (5-HT2A receptor [9]) | Fold more potent than NBOMe counterpart in 5-HT2A-mediated calcium mobilization (human 5-HT2A receptors [3]) | Functional activity in the [3H]AA assay (5-HT2A receptor [11]) | other results |
| --- | --- | --- | --- | --- | --- | --- | --- | --- | --- | --- | --- | --- | --- | --- | --- | --- |
| COc1cc(CCNCc2ccccc2OC)c(OC)cc1I [Compound 25I-NBOMe, 2-(4-iodo-2,5-dimethoxyphenyl)-N-[(2-methoxyphenyl)methyl]ethanamine] | dose-dependently reduced locomotor activity | did not significantly alter body temperature at any dose tested | 88.9 ± 11 nM | 70% | 34.7 ± 4.2 nM | 108% | 6 fold | 0.08 mg/kg | 3.9 ± 0.4 nM | increases in contractions occurred after the 0.03, 0.1, and 0.3 mg/kg doses | 0.037 ± 0.011 mg/kg | Significant increases in shakes occured after the 0.1 and 0.3 mg/kg doses |  |  |  | Fold more potent than 2C-I at eliciting head twitch behavior (mice [5]): about 10 fold; Fold more potent than 2C counterpart in inducing WDS (male rats [8]; rats, 25C-NBOMe vs 2C-C, 25I-NBOMe vs 2C-I): 10 fold; Rat WDS ED50 (male rats [8]; summed WDS over 2 h, rising phase of dose-effect function): 0.062 ± 0.026 mg/kg |
| COc1cc(CCN)c(OC)cc1Cl [Compound 2C-C, 2-(4-chloro-2,5-dimethoxyphenyl)ethanamine] |  | failed to significantly alter body temperature at any dose tested | 77.6 ± 5.5 nM | 29% | 4.57 ± 0.5 nM | 95% |  |  | 308 ± 21.6 nM | Significant stimulation of both behaviors occurred after administration of 0.3, 1.0, and 3.0 mg/kg doses |  | Significant stimulation of both behaviors occurred after administration of 0.3, 1.0, and 3.0 mg/kg doses | full agonist | 13 fold | full agonist | Substitution for MDMA in drug discrimination [10]: fully substitutes |
| COc1cc(CCNCc2ccccc2OC)c(OC)cc1Cl [Compound 25C-NBOMe, 2-(4-chloro-2,5-dimethoxyphenyl)-N-[(2-methoxyphenyl)methyl]ethanamine] | dose-dependently reduced locomotor activity | did not significantly alter body temperature at any dose tested | 178 ± 25 nM | 60% | 61.7 ± 3.5 nM | 104% | 18 fold |  | 8.7 ± 1 nM | stimulation of contractions occured after 0.03, 0.1 and 0.3 mg/kg doses |  | Significant stimulation of shaking behavior occured after 0.03 and 0.1 mg/kg doses |  |  |  | DOM-appropriate responding (rats; dose of 0.03 mg/kg, ref Gatch and colleagues (2017)): < 20%; Substitution for DOM in drug discrimination (rats; ip, ref Gatch et al., 2017): fully substituted; Substitution for MDMA in drug discrimination (rats; ip, ref Gatch et al., 2017): only partially substituting |
| COc1cccc([C@H](O)C2CCN(CCc3ccc(F)cc3)CC2)c1OC [Compound M100907, (R)-(2,3-dimethoxyphenyl){1-[2-(4-fluorophenyl)ethyl]-4-piperidinyl}methanol] |  |  |  |  |  |  |  |  |  |  |  |  |  |  |  | Effect on BMC induced by 25C-NBOMe (male rats [12]; [13]): significantly decreased; Effect on WDS induced by 25C-NBOMe (male rats [12]; [13]): significantly decreased WDS; Effect on BMC induced by 25I-NBOMe (male rats [12]; [14]): decreased; Effect on WDS induced by 25I-NBOMe (male rats [12]; [14]): decreased WDS; Effect on BMC induced by 2C-C (male rats [12]; [15]): decreased; Effect on WDS induced by 2C-C (male rats [12]; [15]): decreased WDS; Effect on BMC induced by 2C-I (male rats [12]; [16]): decreased; Effect on WDS induced by 2C-I (male rats [12]; [16]): decreased WDS; Effect on BMC induced by DOI (male rats [12]; [17]): significantly decreased shakes and contractions; Effect on WDS induced by DOI (male rats [12]; [17]): significantly decreased shakes and contractions; Selectivity for 5-HT2A over 5-HT2C and other receptor subtypes (5-HT2A): more than 100 fold |
| COc1cc(CCN)c(OC)cc1I [Compound 2C-I, 2-(4-iodo-2,5-dimethoxyphenyl)ethanamine] |  | failed to alter body temperature at any dose tested | 47.2 ± 6.7 nM | 28% | 3.97 ± 0.7 nM | 89% |  | 0.83 mg/kg | 125 ± 13 nM | increases in BMC occurred after 0.3, 1.0, and 3.0 mg/kg doses | 0.192 ± 0.060 mg/kg | Significant stimulation of shaking behavior ocurred after 1.0 and 3.0 mg/kg doses | agonist | 8 fold | antagonist | Substitution for prototypical hallucinogens like LSD in drug discrimination [10]: fully substitutes |
| COc1cc(CC(C)N)c(OC)cc1I (stereo not drawn) [DOI, 1-(4-iodo-2,5-dimethoxyphenyl)propan-2-amine, reference compound] |  | no significant effects on body temperature at any dose tested | 47.7 ± 3 nM | 50% |  | 109% |  |  | 56.1 ± 4.9 nM | significant increases in both behaviors occurring after 0.1, 0.3, and 1.0 mg/kg |  | significant increases in both behaviors occurring after 0.1, 0.3, and 1.0 mg/kg |  |  |  |  |
